Laboratory results taken from ChEMBL document CHEMBL1155547, “New aminopropandiol derivatives as orally available and short-acting calcium-sensing receptor antagonists” (Bioorg Med Chem Lett, 2010).
The source made the active and inactive calls. The rule behind the calls is not given here.

How the values were obtained:
[1] = target: T1, Extracellular calcium-sensing receptor (Homo sapiens, UniProt P41180); assay: Antagonist activity at human CaSR expressed in rat PC12 cells transfected with zif promoter/luciferase by reporter gene assay; assay type: functional, cell-based, PC-12
T1 sequence (P41180 whole entry): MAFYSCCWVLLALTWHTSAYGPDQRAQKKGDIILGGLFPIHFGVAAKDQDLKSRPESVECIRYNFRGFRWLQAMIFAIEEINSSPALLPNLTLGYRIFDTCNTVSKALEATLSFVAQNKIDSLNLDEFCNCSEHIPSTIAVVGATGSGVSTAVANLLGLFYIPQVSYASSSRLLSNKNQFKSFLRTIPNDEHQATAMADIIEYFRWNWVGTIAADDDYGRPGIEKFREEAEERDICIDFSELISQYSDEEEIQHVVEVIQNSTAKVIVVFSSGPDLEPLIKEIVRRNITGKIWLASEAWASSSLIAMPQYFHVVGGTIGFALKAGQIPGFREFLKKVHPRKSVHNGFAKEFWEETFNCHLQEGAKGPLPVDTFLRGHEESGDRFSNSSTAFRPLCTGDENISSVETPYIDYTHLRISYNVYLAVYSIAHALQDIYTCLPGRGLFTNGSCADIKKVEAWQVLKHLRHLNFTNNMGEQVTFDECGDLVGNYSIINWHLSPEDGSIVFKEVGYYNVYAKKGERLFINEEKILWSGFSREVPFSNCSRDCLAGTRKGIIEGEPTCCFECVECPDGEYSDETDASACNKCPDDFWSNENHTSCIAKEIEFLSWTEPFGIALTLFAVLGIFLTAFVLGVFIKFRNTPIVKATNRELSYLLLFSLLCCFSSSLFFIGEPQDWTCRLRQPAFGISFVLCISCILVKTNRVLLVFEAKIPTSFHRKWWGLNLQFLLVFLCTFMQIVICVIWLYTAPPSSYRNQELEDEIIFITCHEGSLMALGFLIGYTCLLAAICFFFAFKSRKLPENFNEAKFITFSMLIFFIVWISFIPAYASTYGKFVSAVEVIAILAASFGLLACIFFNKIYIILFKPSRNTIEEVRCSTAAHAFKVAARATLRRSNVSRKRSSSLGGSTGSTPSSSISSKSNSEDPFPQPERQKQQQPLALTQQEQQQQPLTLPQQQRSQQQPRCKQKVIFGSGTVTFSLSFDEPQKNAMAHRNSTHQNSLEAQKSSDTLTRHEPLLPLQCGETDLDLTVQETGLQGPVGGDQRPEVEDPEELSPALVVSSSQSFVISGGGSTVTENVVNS
Summary of the method: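 Human CaSR antagonism measured by luciferase reporter gene assay in PC12h cells transfected with zif promoter/luciferase and hCaSR plasmids. IC50 values are means of two or more experiments.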

[2] = system: Rattus norvegicus; assay: Increase of serum PTH (1-34) level in Sprague-Dawley rat at 100 mg/kg, po after 30 and 60 mins by ELISA relative to NPS 2143; assay type: functional
Summary of the method: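 Sprague–Dawley rats (n = 5) were dosed orally at 100 mg/kg. Serum PTH 1–34 rise over basal at 30 and 60 min was measured by rat PTH 1–34 ELISA. The rise was scored against a reference calcilytic given at 100 mg/kg po: ++ >80%, + 50–80%, N.E. <50% of the reference increase.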

[3] = system: Rattus norvegicus; assay: Increase of serum PTH (1-34) level in Sprague-Dawley rat at 100 mg/kg, po after 30 and 60 mins by ELISA; assay type: functional
Summary of the method: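 Sprague–Dawley rats (n = 5) were dosed orally at 100 mg/kg. Endogenous PTH 1–34 was measured by rat PTH 1–34 ELISA. The value is the increase over basal level at 30 min and 60 min after dosing.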

[4] = system: Rattus norvegicus; assay: Increase of plasma PTH (1-84) level in Sprague-Dawley rat at 10 mg/kg, po after 2 hrs by ELISA
[5] = system: Rattus norvegicus; assay: Increase of plasma PTH (1-84) level in Sprague-Dawley rat at 10 mg/kg, po after 30 mins by ELISA
[6] = Cmax in rat at 10 mg/kg, po; assay type: ADME, organism-based; design: dose 10 mg/kg, route oral; conditions: in vivo
[7] = Half life in rat at 10 mg/kg, po; assay type: ADME, organism-based; design: dose 10 mg/kg, route oral; conditions: in vivo
[8] = target: Cytochrome P450 2D6 (Homo sapiens, UniProt P10635); assay: Inhibition of CYP2D6; assay type: ADME
Sequence of Cytochrome P450 2D6 (P10635 whole entry): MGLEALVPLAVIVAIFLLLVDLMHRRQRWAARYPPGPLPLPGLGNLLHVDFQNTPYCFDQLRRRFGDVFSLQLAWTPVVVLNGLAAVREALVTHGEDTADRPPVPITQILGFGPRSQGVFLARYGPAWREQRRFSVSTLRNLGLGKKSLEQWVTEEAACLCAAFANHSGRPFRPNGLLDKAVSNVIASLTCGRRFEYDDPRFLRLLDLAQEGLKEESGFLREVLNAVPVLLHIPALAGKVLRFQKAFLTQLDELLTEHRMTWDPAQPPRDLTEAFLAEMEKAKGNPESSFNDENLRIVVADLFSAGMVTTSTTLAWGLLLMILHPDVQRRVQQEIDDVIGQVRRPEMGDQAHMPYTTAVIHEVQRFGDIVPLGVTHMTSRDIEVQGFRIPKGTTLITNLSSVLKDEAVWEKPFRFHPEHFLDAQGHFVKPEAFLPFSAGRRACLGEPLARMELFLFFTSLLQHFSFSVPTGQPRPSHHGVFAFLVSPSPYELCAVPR

[9] = Tmax in rat at 10 mg/kg, po; assay type: ADME, organism-based; design: dose 10 mg/kg, route oral; conditions: in vivo
[10] = Bioavailability in rat at 10 mg/kg, po; assay type: ADME, organism-based; conditions: in vivo

CC(OC[C@H](O)CNC(C)(C)Cc1ccc2ccccc2c1)c1ccc2ccccc2c1 (some centres not stated)
IC50 [1]: 550 nM

Cc1ccc(C(C)OC[C@H](O)CNC(C)(C)Cc2ccc3ccccc3c2)cc1 (some centres not stated)
Activity [2]: <50%
IC50 [1]: 140 nM

CC(C)(Cc1ccc2ccccc2c1)NC[C@@H](O)COC(c1ccccc1)C1CC1 (some centres not stated)
IC50 [1]: 70 nM

CC(OC[C@H](O)CNC(C)(C)Cc1ccc2ccccc2c1)c1ccccc1C#N (some centres not stated)
Activity [2]: 50%
IC50 [1]: 160 nM

CC(CCOC[C@H](O)CNC(C)(C)Cc1ccc2ccccc2c1)c1ccccc1 (some centres not stated)
IC50 [1]: 300 nM

C=CC(OC[C@H](O)CNC(C)(C)Cc1ccc2ccccc2c1)c1ccccc1 (some centres not stated)
IC50 [1]: 210 nM

CC(OC[C@H](O)CNC(C)(C)Cc1ccc2ccccc2c1)c1ccccc1Cl (some centres not stated)
Activity [2]: <50%
IC50 [1]: 140 nM

Cc1ccccc1[C@@H](OC[C@H](O)CNC(C)(C)Cc1ccc2ccccc2c1)C1CC1
IC50 [1]: 83 nM

CCC(OC[C@H](O)CNC(C)(C)Cc1ccc2ccccc2c1)c1ccccc1 (some centres not stated)
IC50 [1]: 92 nM

CC(C)C(OC[C@H](O)CNC(C)(C)Cc1ccc2ccccc2c1)c1ccccc1 (some centres not stated)
IC50 [1]: 200 nM

Cc1ccccc1C(OC[C@H](O)CNC(C)(C)Cc1ccc2ccccc2c1)C1CC1 (some centres not stated)
Activity [2]: >80%
IC50 [1]: 37 nM

CC(C)(Cc1ccc2ccccc2c1)NC[C@@H](O)COc1cccc(Cl)c1C#N
IC50 [1]: 26 nM
Activity [3]: 10 pg/mL

CCCCC(OC[C@H](O)CNC(C)(C)Cc1ccc2ccccc2c1)c1ccccc1 (some centres not stated)
IC50 [1]: 170 nM

Cc1ccccc1[C@H](OC[C@@H](O)CNC(C)(C)Cc1ccc2ccccc2c1)C1CC1
IC50 [1]: 310 nM

COc1ccccc1C(C)OC[C@H](O)CNC(C)(C)Cc1ccc2ccccc2c1 (some centres not stated)
Activity [2]: >80%
IC50 [1]: 120 nM

CC(C)(Cc1ccc2ccccc2c1)NC[C@@H](O)COC(c1ccccc1)C1CCC1 (some centres not stated)
IC50 [1]: 74 nM

Cc1ccccc1C(C)OC[C@H](O)CNC(C)(C)Cc1ccc2ccccc2c1 (some centres not stated)
Activity [2]: >80%
IC50 [1]: 200 nM

CC(COC[C@H](O)CNC(C)(C)Cc1ccc2ccccc2c1)c1ccccc1 (some centres not stated)
IC50 [1]: 810 nM

CCCC(OC[C@H](O)CNC(C)(C)Cc1ccc2ccccc2c1)c1ccccc1 (some centres not stated)
IC50 [1]: 150 nM

CC(OC[C@H](O)CNC(C)(C)Cc1ccc2ccccc2c1)c1ccccc1[N+](=O)[O-] (some centres not stated)
Activity [2]: <50%
IC50 [1]: 540 nM

CC(C)(Cc1ccc2ccccc2c1)NC[C@@H](O)COC(c1ccccc1)C1CCCCC1 (some centres not stated)
IC50 [1]: 610 nM

CC(OC[C@H](O)CNC(C)(C)Cc1ccc2ccccc2c1)c1cccc(Cl)c1 (some centres not stated)
Activity [2]: <50%
IC50 [1]: 220 nM

CC(C)(Cc1ccc2ccccc2c1)NC[C@@H](O)COC(c1ccccc1)c1ccccc1
IC50 [1]: 730 nM

Cc1cccc(C(C)OC[C@H](O)CNC(C)(C)Cc2ccc3ccccc3c2)c1 (some centres not stated)
Activity [2]: 50%
IC50 [1]: 170 nM

CC(Cc1ccccc1)OC[C@H](O)CNC(C)(C)Cc1ccc2ccccc2c1 (some centres not stated)
IC50 [1]: 440 nM

CC(C)(Cc1ccc2ccccc2c1)NC[C@@H](O)COC(C)(C)c1ccccc1
IC50 [1]: 2240 nM

Cc1ccccc1[C@@H](OC[C@@H](O)CNC(C)(C)Cc1ccc2ccccc2c1)C1CC1
IC50 [1]: 760 nM

CC(OC[C@H](O)CNC(C)(C)Cc1ccc2ccccc2c1)c1ccccn1 (some centres not stated)
IC50 [1]: 420 nM

CC(C)(Cc1ccc2ccccc2c1)NC[C@@H](O)COC(=O)c1ccccc1
IC50 [1]: > 30000 nM

CC(OC[C@H](O)CNC(C)(C)Cc1ccc2ccccc2c1)c1ccccc1 (some centres not stated)
IC50 [1]: 220 nM

COc1ccccc1C(OC[C@H](O)CNC(C)(C)Cc1ccc2ccccc2c1)C1CC1 (some centres not stated)
Activity [2]: >80%

CC(OC[C@H](O)CNC(C)(C)Cc1ccc2ccccc2c1)c1cccc2ccccc12 (some centres not stated)
IC50 [1]: 360 nM

CC(C)(Cc1ccc2ccccc2c1)NC[C@@H](O)COC(c1ccccc1)C(C)(C)C (some centres not stated)
IC50 [1]: 570 nM

Cc1ccccc1[C@H](OC[C@H](O)CNC(C)(C)Cc1ccc2ccccc2c1)C1CC1
Activity [4]: inactive
Activity [5]: Active
Cmax [6]: 300 nM
half-life [7]: 2 h
IC50 [8]: 500 nM
IC50 [1]: 23 nM
Tmax [9]: 1 h
bioavailability [10]: 13%

CC(C)(Cc1ccc2ccccc2c1)NC[C@@H](O)COC(c1ccccc1)C1CCCC1 (some centres not stated)
IC50 [1]: 200 nM
